Activity calls are given as the source filed them.

In data set [1] the target is T1, Metabotropic glutamate receptor 1 (Homo sapiens, UniProt Q13255). In words: Antagonist activity at human mGluR1 receptor expressed in CHO cell membranes assessed as inhibition of L-glutamate-induced calcium mobilization by FLIPR. The data set is classed as functional, cell-based. The method in brief:
(§1)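 Human mGluR1a stably expressed in CHO cells; antagonism read as inhibition of the intracellular Ca2+ rise on FLIPR. IC50 is the mean of at least three independent determinations, each run in duplicate, reported ± SEM.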
(In general: Calcium assays in cells follow changes in intracellular calcium, usually with a dye or a luminescent sensor.)

The nature of data set [2]: Half life in rat at 3 mg/kg, po and 1 mg/kg, iv. The data set is classed as ADME, organism-based. Particulars: in vivo. The method in brief: (§2)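 Rats dosed orally at 3 mg/kg and intravenously at 1 mg/kg. Oral bioavailability (F), half-life and total plasma clearance were derived from the plasma profiles.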
Data set [3] in a line: Oral bioavailability in rat at 3 mg/kg. The data set is classed as ADME, organism-based. The conditions noted are these: in vivo. In a few lines: as §2
The nature of data set [4]: Octanol to water distribution coefficient, log D at pH 7.4. The data set is classed as physicochemical.
In data set [5] the target is Metabotropic glutamate receptor 5 (Homo sapiens, UniProt P41594). Nature of the data set: Antagonist activity at human mGluR5 receptor expressed in CHO cell membranes assessed as inhibition of L-glutamate-induced calcium mobilization by FLIPR. The data set is classed as functional, cell-based.
Metabotropic glutamate receptor 5, sequence (P41594 whole entry): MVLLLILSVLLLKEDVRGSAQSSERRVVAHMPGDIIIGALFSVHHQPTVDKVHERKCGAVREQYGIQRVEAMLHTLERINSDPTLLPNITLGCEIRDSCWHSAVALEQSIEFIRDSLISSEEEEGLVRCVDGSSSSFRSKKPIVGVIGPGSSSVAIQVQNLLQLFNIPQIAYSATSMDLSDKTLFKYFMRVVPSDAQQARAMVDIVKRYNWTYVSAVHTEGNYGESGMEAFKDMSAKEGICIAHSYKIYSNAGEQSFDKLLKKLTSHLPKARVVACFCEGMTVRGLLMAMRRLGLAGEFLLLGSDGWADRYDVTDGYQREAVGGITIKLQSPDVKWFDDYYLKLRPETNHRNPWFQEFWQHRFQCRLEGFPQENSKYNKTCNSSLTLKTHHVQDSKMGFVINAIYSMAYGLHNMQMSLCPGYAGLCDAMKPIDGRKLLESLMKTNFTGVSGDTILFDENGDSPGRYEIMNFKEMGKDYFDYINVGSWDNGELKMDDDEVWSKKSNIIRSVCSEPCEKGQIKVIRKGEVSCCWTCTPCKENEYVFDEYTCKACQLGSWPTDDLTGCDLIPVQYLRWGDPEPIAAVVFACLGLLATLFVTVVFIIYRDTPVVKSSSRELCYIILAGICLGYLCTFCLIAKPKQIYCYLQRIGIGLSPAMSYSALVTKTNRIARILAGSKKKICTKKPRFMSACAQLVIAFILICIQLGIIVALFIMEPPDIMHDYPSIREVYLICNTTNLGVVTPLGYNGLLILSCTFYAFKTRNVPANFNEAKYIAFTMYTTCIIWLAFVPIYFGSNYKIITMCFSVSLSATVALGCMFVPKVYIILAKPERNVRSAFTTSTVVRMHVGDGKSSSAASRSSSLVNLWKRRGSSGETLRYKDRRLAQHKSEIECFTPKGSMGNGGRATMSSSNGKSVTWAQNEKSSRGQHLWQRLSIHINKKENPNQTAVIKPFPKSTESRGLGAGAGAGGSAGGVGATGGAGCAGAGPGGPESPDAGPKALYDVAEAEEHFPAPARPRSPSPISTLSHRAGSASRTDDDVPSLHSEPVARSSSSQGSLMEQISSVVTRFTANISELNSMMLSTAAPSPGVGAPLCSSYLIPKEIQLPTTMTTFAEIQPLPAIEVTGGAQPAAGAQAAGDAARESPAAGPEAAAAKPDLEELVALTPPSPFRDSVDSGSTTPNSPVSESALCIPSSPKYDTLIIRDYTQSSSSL
Data set [6] in a line: Plasma clearance in rat at 3 mg/kg, po and 1 mg/kg, iv. The data set is classed as ADME, organism-based. In a few lines: as §2
A short description of data set [7]: Half life in rat at 1 mg/kg, po and 0.3 mg/kg, iv. It is filed as ADME, organism-based. Particulars: in vivo. The method in brief:
(§3)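 Rats dosed orally at 1 mg/kg and intravenously at 0.3 mg/kg. Oral bioavailability, half-life and total plasma clearance were derived from the plasma profiles.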

Data set [8] concerns the target Metabotropic glutamate receptor 1 (Rattus norvegicus, UniProt P23385). In words: Antagonist activity at rat mGluR1 receptor expressed in CHO cell membranes assessed as inhibition of L-glutamate-induced calcium mobilization by FLIPR. It is filed as functional, cell-based.
The subject of data set [9] is Mus musculus. Nature of the data set: Plasma concentration in mouse at 1 mg/kg, po after 30 mins.
In data set [10] the test system is Rattus norvegicus. Nature of the data set: Induction of catalepsy in rat at 30 mg/kg, po.
Data set [11] has as its target Metabotropic glutamate receptor 8 (Homo sapiens, UniProt O00222). In words: Antagonist activity at human mGluR8 receptor expressed in CHO cell membranes assessed as inhibition of L-glutamate-induced calcium mobilization by FLIPR. The data set is classed as functional, cell-based.
Data set [12] deals with Brain. In words: Drug uptake in mouse brain at 1 mg/kg, po after 30 mins. Particulars: in vivo, 0.5 h.
For data set [13], the target named is Metabotropic glutamate receptor 2 (Homo sapiens, UniProt Q14416). In words: Antagonist activity at human mGluR2 receptor expressed in CHO cell membranes assessed as inhibition of L-glutamate-induced calcium mobilization by FLIPR. The data set is classed as functional, cell-based.
Data set [14] can be described thus: Plasma clearance in rat at 1 mg/kg, po and 0.3 mg/kg, iv. The data set is classed as ADME, organism-based. In a few lines: as §3
Data set [15] concerns the target T1, Metabotropic glutamate receptor 1. Nature of the data set: Antagonist activity at human mGluR1 receptor quisqualic acid binding site expressed in CHO cell membranes assessed as inhibition of L-glutamate-induced calcium mobilization by FLIPR. The data set is classed as functional. In a few lines:
as §1

Data set [16] concerns Rattus norvegicus. Nature of the data set: Antipsychotic-like effect in rat assessed as inhibition of MAP-induced prepulse inhibition at 1 mg/kg, po. The data set is classed as functional, organism-based. Set-up: dose 1 mg/kg. The method in brief:
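Rat prepulse inhibition model of methamphetamine-induced disruption. Test article given orally at 1 mg/kg.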

Data set [17] in a line: Oral bioavailability in rat at 1 mg/kg. It is filed as ADME, organism-based. The conditions noted are these: in vivo. The method in brief: as §3

T1 sequence (Q13255 whole entry): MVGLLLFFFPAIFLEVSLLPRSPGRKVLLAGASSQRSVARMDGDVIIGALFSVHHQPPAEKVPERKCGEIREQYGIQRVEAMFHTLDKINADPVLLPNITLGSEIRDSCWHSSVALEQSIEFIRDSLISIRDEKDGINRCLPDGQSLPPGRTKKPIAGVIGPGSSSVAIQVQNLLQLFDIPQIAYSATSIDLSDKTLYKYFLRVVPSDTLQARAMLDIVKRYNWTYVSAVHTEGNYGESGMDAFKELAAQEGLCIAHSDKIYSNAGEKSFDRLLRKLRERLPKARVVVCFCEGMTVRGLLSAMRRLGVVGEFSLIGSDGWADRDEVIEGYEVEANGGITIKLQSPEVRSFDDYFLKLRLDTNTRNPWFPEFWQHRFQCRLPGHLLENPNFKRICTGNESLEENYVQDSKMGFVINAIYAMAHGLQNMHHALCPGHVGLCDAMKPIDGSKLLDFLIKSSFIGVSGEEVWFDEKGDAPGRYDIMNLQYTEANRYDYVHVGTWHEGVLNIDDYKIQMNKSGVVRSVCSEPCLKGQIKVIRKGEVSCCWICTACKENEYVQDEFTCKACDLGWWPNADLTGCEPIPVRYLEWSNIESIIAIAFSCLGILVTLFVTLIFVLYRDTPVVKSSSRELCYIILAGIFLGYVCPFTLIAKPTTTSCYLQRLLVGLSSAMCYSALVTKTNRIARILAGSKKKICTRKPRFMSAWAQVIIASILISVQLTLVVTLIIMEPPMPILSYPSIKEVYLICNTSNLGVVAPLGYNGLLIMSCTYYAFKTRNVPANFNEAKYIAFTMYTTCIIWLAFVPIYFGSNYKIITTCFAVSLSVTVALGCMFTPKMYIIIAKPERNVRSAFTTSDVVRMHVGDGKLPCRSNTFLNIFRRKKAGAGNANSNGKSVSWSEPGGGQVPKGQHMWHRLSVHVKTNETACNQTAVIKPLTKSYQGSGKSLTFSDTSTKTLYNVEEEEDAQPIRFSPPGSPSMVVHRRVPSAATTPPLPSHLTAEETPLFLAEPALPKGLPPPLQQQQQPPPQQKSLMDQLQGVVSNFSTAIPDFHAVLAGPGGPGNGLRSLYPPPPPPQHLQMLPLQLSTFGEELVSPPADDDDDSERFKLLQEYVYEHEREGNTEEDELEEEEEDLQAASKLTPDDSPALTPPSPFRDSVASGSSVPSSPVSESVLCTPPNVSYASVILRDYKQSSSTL
Metabotropic glutamate receptor 8, sequence (O00222 whole entry): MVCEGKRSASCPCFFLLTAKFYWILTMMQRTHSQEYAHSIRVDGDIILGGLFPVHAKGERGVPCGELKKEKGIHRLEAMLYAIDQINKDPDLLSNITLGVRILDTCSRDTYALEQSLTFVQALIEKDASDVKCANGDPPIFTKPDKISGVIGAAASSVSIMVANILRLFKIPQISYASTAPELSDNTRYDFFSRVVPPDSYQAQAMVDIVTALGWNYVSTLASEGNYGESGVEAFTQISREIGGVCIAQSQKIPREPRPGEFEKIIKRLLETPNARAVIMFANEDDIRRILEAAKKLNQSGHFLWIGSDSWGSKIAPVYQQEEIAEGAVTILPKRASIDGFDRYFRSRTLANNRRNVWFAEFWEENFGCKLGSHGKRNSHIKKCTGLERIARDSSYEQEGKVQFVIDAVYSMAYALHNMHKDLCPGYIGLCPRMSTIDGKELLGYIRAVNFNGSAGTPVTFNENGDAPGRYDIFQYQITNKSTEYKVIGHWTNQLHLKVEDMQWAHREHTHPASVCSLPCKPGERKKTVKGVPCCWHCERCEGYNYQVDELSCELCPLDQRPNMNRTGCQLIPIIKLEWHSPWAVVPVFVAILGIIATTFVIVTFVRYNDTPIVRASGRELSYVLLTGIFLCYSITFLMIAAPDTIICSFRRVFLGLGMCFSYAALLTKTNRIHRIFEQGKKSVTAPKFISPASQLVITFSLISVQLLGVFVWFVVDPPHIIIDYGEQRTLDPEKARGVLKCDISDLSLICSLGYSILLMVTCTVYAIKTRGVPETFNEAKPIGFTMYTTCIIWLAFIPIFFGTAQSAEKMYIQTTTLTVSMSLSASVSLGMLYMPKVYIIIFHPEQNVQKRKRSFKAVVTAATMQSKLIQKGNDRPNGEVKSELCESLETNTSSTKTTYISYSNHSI
Metabotropic glutamate receptor 1 (Rattus norvegicus, UniProt P23385), sequence (P23385 whole entry): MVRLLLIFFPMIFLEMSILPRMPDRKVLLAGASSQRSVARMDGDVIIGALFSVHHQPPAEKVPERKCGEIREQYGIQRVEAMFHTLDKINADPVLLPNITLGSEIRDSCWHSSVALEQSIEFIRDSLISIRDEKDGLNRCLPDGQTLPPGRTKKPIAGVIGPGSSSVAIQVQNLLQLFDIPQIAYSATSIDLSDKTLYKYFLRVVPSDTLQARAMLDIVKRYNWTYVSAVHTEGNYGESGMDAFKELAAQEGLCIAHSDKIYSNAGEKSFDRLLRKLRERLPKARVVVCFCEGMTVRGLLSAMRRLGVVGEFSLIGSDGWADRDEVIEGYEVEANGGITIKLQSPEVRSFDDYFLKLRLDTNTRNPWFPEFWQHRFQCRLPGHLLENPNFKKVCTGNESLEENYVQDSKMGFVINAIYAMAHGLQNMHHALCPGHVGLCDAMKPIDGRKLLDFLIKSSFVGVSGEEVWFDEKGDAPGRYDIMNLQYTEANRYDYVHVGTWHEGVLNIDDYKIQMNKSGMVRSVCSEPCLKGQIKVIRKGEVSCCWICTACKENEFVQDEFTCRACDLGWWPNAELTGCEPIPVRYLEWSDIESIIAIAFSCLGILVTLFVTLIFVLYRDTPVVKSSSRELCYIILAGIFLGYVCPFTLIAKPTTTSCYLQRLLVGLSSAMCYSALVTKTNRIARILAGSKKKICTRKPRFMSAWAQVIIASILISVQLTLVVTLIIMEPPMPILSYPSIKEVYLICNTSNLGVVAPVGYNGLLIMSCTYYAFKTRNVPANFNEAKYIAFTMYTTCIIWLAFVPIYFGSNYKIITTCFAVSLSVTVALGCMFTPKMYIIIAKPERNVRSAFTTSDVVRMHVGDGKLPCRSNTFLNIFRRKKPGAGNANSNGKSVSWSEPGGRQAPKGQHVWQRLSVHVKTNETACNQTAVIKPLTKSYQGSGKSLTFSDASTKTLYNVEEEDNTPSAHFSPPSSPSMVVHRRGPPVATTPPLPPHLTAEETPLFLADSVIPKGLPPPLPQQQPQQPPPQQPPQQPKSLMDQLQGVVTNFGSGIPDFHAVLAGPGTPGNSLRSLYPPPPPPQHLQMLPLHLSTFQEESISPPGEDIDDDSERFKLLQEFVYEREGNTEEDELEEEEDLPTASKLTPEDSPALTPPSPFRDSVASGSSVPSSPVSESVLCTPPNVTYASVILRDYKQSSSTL

The IC50 is the concentration that gives 50% inhibition. `CCC(=O)c1ccc(-c2nnn(-c3cccnc3)c2C)cc1`: the IC50 in [1] stood at 170 nM.

As usually defined, the half-life is the time needed for the level to fall by half in the phase considered. As a reminder, the bioavailability is dose-corrected exposure relative to a reference, in per cent. A higher bioavailability goes with much systemic uptake. For orientation: logD means lipophilicity at a set pH, counting ionised and neutral species. For the molecule `CCN1Cc2cc(-c3nnn(-c4cccnc4F)c3C)ccc2C1=O`, in [2], the half-life was 18 min. Moreover, the IC50 amounted to 3.3 nM in data set [1] and 1100 nM in data set [5]. The molecule also had a bioavailability in [3] of 62%. The logD in data set [4] amounted to 1.8. In data set [6], this molecule returned a clearance of 19 mL/min/kg.

Take `Cc1c(-c2ccc(C(=O)c3ccccc3)cc2)nnn1-c1cccnc1`: in [1], the IC50 was found to be 3900 nM.

In [2], `Cc1c(C2=CCN(C(=O)N(C)C(C)C)CC2)nnn1-c1cccnc1F` gave a half-life of 12 min. Besides, the IC50 in [5] was > 10000 nM.

As for `Cc1nc2cc(-c3nnn(-c4cccnc4)c3C)ccc2s1`, in data set [1], the 50% inhibitory concentration (IC50) amounted to 1500 nM.

In data set [2], `Cc1c(-c2ccc3c(c2)CN(C(C)C)C3=O)nnn1-c1cccnc1F` had a half-life of 132 min. Moreover, the concentration for half-maximal inhibition (IC50) turned out to be 5.5 nM in data set [1] and 2300 nM in [5]. In data set [3], this molecule had a bioavailability of 96%. This molecule yielded a logD in [4] of 2.2. The same molecule had a clearance in data set [6] of 5.9 mL/min/kg.

In the case of `Cc1c(-c2ccc(C(=O)N(C)C(C)C)cc2)nnn1-c1cccnc1`, in data set [1], the IC50 came out at 880 nM.

For `Cc1c(-c2ccc(C(=O)N3CCCC3)cc2)nnn1-c1cccnc1`, in data set [1], the IC50 was 1800 nM.

For `Cc1c(-c2ccc(C(=O)OC(C)C)cc2)nnn1-c1cccnc1`, in data set [1], the IC50 came out at 33 nM.

In the case of `Cc1c(-c2ccc(C(=O)NC(C)C)cc2)nnn1-c1cccnc1`, in data set [1], the IC50 amounted to 210 nM.

On to `Cc1c(-c2ccc3ccccc3c2)nnn1-c1cccnc1`, for which the IC50 in [1] stood at 300 nM.

Turning to `Cc1c(-c2ccc3c(c2)CCC3=O)nnn1-c1cccnc1`, in data set [1], the IC50 was found to be 69 nM.

Turning to `Cc1c(-c2ccc(C(=O)C3CC3)cc2)nnn1-c1cccnc1`, the IC50 in [1] was found to be 22 nM.

As for `Cc1c(-c2ccc3c(c2)CC(C)(C)C3=O)nnn1-c1cccnc1`, the IC50 in [1] was 11 nM.

`Cc1c(-c2ccc3c(c2)CN(C(C)C)C3=O)nnn1-c1ccc(F)cc1F` showed a half-life in [7] of 42 min. Moreover, the IC50 in [8] is 3.6 nM; in data set [11], > 10000 nM; in [13], > 10000 nM; in data set [15], > 10000 nM. This molecule also came in with a concentration at 0.5 h in data set [9] of 170 nM. The outcome in [10] was inactive. Moreover, in data set [12], the Drug uptake was determined as 0.45 nmol/g. Moreover, the clearance in data set [14] turned out to be 20 mL/min/kg. For the same molecule, in [16], the outcome was Active. The molecule further showed a bioavailability in data set [17] of 46%.

As for `Cc1c(-c2ccc3c(c2)CC(C2CC2)C3=O)nnn1-c1cccnc1` (stereo not drawn), in data set [1], the IC50 turned out to be 2.6 nM.

`CC(=O)c1ccc(-c2nnn(-c3cccnc3)c2C)cc1`: the IC50 in [1] turned out to be 470 nM.

With `Cc1c(-c2ccc3[nH]ccc3c2)nnn1-c1cccnc1`, the IC50 in data set [1] turned out to be 250 nM.

In data set [2], `Cc1c(-c2ccc3c(c2)CN(C2CC2)C3=O)nnn1-c1cccnc1F` gave a half-life of 36 min. Moreover, the results for the IC50 in [1] and in [5] were 3.5 nM and 5400 nM, respectively. Further, the bioavailability in data set [3] came to 100%. This molecule also yielded a logD in data set [4] of 1.9. In [6], this molecule registered a clearance of 8.1 mL/min/kg.

`Cc1c(-c2ccc3ncccc3c2)nnn1-c1cccnc1`: the concentration for half-maximal inhibition (IC50) in data set [1] came out at 4.9 nM.

`CCCN1Cc2cc(-c3nnn(-c4cccnc4F)c3C)ccc2C1=O` gave a half-life in data set [2] of 60 min. Moreover, the IC50 in [1] amounted to 3.6 nM; in data set [5], 2800 nM. The bioavailability in data set [3] came to 100%. In [4], this molecule had a logD of 2.3. The molecule also had a clearance in data set [6] of 5.5 mL/min/kg.

Consider `Cc1c(-c2cccc(C(=O)OC(C)C)c2)nnn1-c1cccnc1`, for which, in data set [1], the IC50 is 2400 nM.

(Values after ChEMBL document CHEMBL1155999, “Discovery and biological profile of isoindolinone derivatives as novel metabotropic glutamate receptor 1 antagonists: a potential treatment for psychotic disorders” (Bioorg Med Chem Lett, 2009).)
